This is an account of results in ChEMBL document CHEMBL3228001, “Rigid congeners of dopamine based on octahydrobenzo[f]quinoline: peripheral and central effects” (1979).

The source made the active and inactive calls. Where only a bound is given, the exact number is not on record here.

One assay has as its system Canis familiaris. The experiment in a line: Emetic activity in sc dosed dogs assessed as frequency of vomiting for 1 hr relative to apomorphine. The format is functional, Canis lupus familiaris.
In assay [1] the test system is Rattus norvegicus. The experiment in a line: Dopaminergic activity in Sprague-Dawley rat assessed as stereotypic behavior administered into caudate-putamen measured up to 25 ug from 5 to 15 mins to persisted up to 3 hrs. The format is functional, organism-based. The essentials: (§1)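 Male Sprague-Dawley rats (250 ± 26 g) had guide cannulae implanted for bilateral injection into caudate-putamen and nucleus accumbens, and were used 10–14 days later. Nialamide 100 mg/kg ip was given 2 h before. Drug in N2-bubbled water (minimal DMF if needed), 1–2 µL over 60 s. Hyperactivity was read as photocell counts/5 min, stereotypy was scored, and cannula sites were checked histologically.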

The test system of assay [2] is Rattus norvegicus. The experiment in a line: Dopaminergic activity in Sprague-Dawley rat assessed as stereotyped behavior characterized by continous sniffing up to 12.5 to 50 ug administered into nucleus accumbens. The format is functional, organism-based. The essentials: as §1
Assay [3] deals with Rattus norvegicus. The experiment in a line: Dopaminergic activity in Sprague-Dawley rat assessed as hyperactivity up to 25 ug administered into caudate-putamen. The format is functional, organism-based. The essentials:
as §1

Assay [4] relates to Rattus norvegicus. The experiment in a line: Dopaminergic activity in Sprague-Dawley rat assessed as hyperactivity behavior administered into nucleus caudate-putamen measured up to 25 ug from 30 to 45 mins to persisted up to 3 hrs. The format is functional, organism-based. An outline of the steps:
as §1

The subject of assay [5] is Rattus norvegicus. The experiment in a line: Dopaminergic activity in Sprague-Dawley rat assessed as stereotyped behavior characterized by sniffing and biting at up to 10 mg/kg, sc. The format is functional, organism-based. More on the design: dose 10 mg/kg. An outline of the steps: (§2)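 Male Sprague-Dawley rats, groups of 10, were dosed sc in distilled water with 0.1% sodium metabisulfite, with solvent controls. Stereotyped sniffing and biting were scored as for intracerebral tests at 21 ± 2 °C between 08:00 and 18:00 h. Dose range runs from the threshold dose to the dose giving maximal response, in mg/kg sc.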

In assay [6] the test system is Mus musculus. The experiment in a line: Dopaminergic activity in albino mouse assessed as stereotyped behavior characterized by sniffing and biting at up to 10 mg/kg, sc. Type of assay: functional, organism-based. Set-up: dose 10 mg/kg. The essentials: (§3)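 Male albino mice (20–25 g, N = 10) were dosed sc in water containing 0.1% sodium metabisulfite and scored for stereotyped sniffing and biting. Dose range runs from the threshold dose to the dose giving maximal response, in mg/kg sc.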

The test system of assay [7] is Mus musculus. The experiment in a line: Dopaminergic activity in albino mouse assessed as induction of ipsilateral circling behavior up to 10 mg/kg, sc. Type of assay: functional, organism-based. More on the design: dose 10 mg/kg. An outline of the steps: (§4)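 Male albino mice (30–35 g) received a unilateral caudate-putamen electrolesion (1.5 mA, 15 s) and 14 days of recovery. Only mice circling ≥7 ipsilateral revolutions/2 min after apomorphine HCl 1.0 mg/kg sc were kept, with a further 7 days of recovery. After sc dosing, complete revolutions in one direction were counted manually. Lesion sites were verified afterwards.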

Assay [8] concerns Mus musculus. The experiment in a line: Dopaminergic activity in albino mouse assessed as induction of climbing behavior up to 10 mg/kg, sc. More on the design: dose 10 mg/kg. The format is functional, organism-based. An outline of the steps: (§5)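 Male albino mice (20–25 g, N = 10) were dosed sc in water with 0.1% sodium metabisulfite and placed in wire-mesh-lined cages. A mouse counted as climbing when holding the wire with all four paws. Measures: climbing index (% time climbing in the 30 min after the first climb) and maximum single-climb time. Doses run from threshold to maximal response.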

Assay [9] relates to Rattus norvegicus. The experiment in a line: Dopaminergic activity in Sprague-Dawley rat assessed as hyperactivity up to 6.25 to 50 ug administered into nucleus accumbens. Type of assay: functional, organism-based. An outline of the steps: as §1
The test system of the next assay is Felis catus. The experiment in a line: Inhibition of electrical-stimulation of postganglionic cardioaccelerator nerve in iv dosed cat. Type of assay: functional. The note with it: read-out: ID50 (the source's name). An outline of the steps:
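Cats were anaesthetised with sodium pentobarbital 30 mg/kg and ventilated. The right postganglionic cardioaccelerator nerves were stimulated with bipolar electrodes (2 Hz, 5 ms pulses, supramaximal voltage, 20–30 s trains), and heart rate was read by cardiotachometer. Doses were spaced at 0.48 log intervals, and the dose inhibiting positive chronotropic responses by 50% was calculated.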

The subject of assay [10] is Rattus norvegicus. The experiment in a line: Dopaminergic activity in Sprague-Dawley rat assessed as stereotyped behavior characterized by continous sniffing up to 25 ug administered into caudate-putamen. The format is functional, organism-based. The essentials:
as §1

The subject of assay [11] is Mus musculus. The experiment in a line: Dopaminergic activity in albino mouse assessed as stereotyped behavior characterized by sniffing and biting at 0.05 to 1 mg/kg, sc. The format is functional, organism-based. The essentials:
as §3

In assay [12] the test system is Mus musculus. The experiment in a line: Dopaminergic activity in albino mouse assessed as induction of climbing behavior at 0.5 mg/kg, sc up to 30 mins. Type of assay: functional. The conditions noted are these: route subcutaneous. The essentials: as §5
Assay [13] in a line: Induction of pecking activity in pigeons assessed as counts for 1 hr relative to apomorphine. Type of assay: functional, Columbidae. An outline of the steps: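 Pigeons were dosed im, with doses spaced at 0.3 log intervals, and pecks were counted over 1 h. Pecking after 1.63 µmol apomorphine hydrochloride was taken as the 100% response.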
In assay [14] the test system is Rattus norvegicus. The experiment in a line: Dopaminergic activity in Sprague-Dawley rat assessed as hyperactivity behavior administered into nucleus caudate-putamen measured up to 25 ug from 30 to 45 mins to persisted up to 5 to 6 hrs. Type of assay: functional, organism-based. The essentials:
as §1

Assay [15] deals with Rattus norvegicus. The experiment in a line: Dopaminergic activity in Sprague-Dawley rat assessed as stereotypic behavior administered into caudate-putamen measured up to 25 ug from 5 to 15 mins to persisted up to 5 to 6 hrs. Type of assay: functional, organism-based. The essentials: as §1
The subject of assay [16] is Rattus norvegicus. The experiment in a line: Dopaminergic activity in Sprague-Dawley rat assessed as locomotor and stereotypic behavior administered into nucleus accumbens measured up to 25 ug from 5 to 15 mins to persisted up to 5 to 6 hrs. The format is functional, organism-based. The essentials: as §1
The test system of assay [17] is Rattus norvegicus. The experiment in a line: Dopaminergic activity in Sprague-Dawley rat assessed as stereotyped behavior characterized by periodic biting associated with sniffing administered into nucleus accumbens. The format is functional, organism-based. An outline of the steps:
as §1

Assay [18] relates to Mus musculus. The experiment in a line: Dopaminergic activity in albino mouse assessed as induction of climbing behavior at 0.1 to 0.5 mg/kg, sc. The format is functional, organism-based. An outline of the steps: as §5
Assay [19] concerns Mus musculus. The experiment in a line: Dopaminergic activity in albino mouse assessed as induction of ipsilateral circling behavior at 0.05 to 0.5 mg/kg, sc. Type of assay: functional, organism-based. The essentials:
as §4

Assay [20] relates to Rattus norvegicus. The experiment in a line: Dopaminergic activity in Sprague-Dawley rat assessed as stereotyped behavior characterized by sniffing and biting at 0.025 to 0.05 mg/kg, sc. Type of assay: functional, organism-based. The essentials: as §2
Assay [21] has as its system Mus musculus. The experiment in a line: Dopaminergic activity in albino mouse assessed as induction of ipsilateral circling behavior at 0.05 to 0.5 mg/kg, sc after 120 mins. Type of assay: functional, organism-based. An outline of the steps:
as §4

For assay [22], the system named is Mus musculus. The experiment in a line: Dopaminergic activity in sc dosed albino mouse assessed as induction of ipsilateral circling behavior. The format is functional, organism-based. The essentials: as §4
The subject of assay [23] is Mus musculus. The experiment in a line: Dopaminergic activity in albino mouse assessed as induction of climbing behavior at 0.1 to 0.5 mg/kg, sc after 120 mins. Type of assay: functional, organism-based. The essentials: as §5

Take `CCN1CCC[C@@H]2c3ccc(O)c(O)c3CC[C@@H]21` (relative stereo): the “fold change (FC)” value with Canis familiaris was determined as 0.053. Further, the outcome in the assay with Rattus norvegicus [1], in the assay with Rattus norvegicus [2], in the assay with Rattus norvegicus [3], in the assay on Rattus norvegicus [4] and in the assay on Rattus norvegicus [9] was Active. Also, the outcome with Rattus norvegicus [5], in the assay with Mus musculus [6], with Mus musculus [7] and in the assay with Mus musculus [8] was inactive.
Regarding `CN1CCc2cccc3c2[C@H]1Cc1ccc(O)c(O)c1-3` [APOMORPHINE], the ED50 with Felis catus turned out to be 0.019 µmol/kg.
`Oc1ccc2c(c1O)CC[C@@H]1NCCC[C@H]21` (relative stereo): the result in the assay on Rattus norvegicus [10], in the assay with Rattus norvegicus [2], in the assay on Rattus norvegicus [3], with Rattus norvegicus [5], in the assay with Mus musculus [6] and in the assay with Mus musculus [7] was inactive. The outcome with Mus musculus [8] and in the assay on Rattus norvegicus [9] was inactive. Besides, in the assay with Canis familiaris, the “fold change (FC)” value is given as 0.024. In addition, the outcome in the assay with Rattus norvegicus [1] and in the assay on Rattus norvegicus [4] was Active. Moreover, the ED50 in the assay on Felis catus worked out at 0.027 µmol/kg.
As to `CCCN1CCC[C@@H]2c3ccc(O)c(O)c3CC[C@H]21` (relative stereo), the outcome with Mus musculus [11], in the assay with Rattus norvegicus [10], with Rattus norvegicus [14], in the assay with Rattus norvegicus [15], with Rattus norvegicus [16] and in the assay with Rattus norvegicus [3] was Active. Also, the result in the assay with Rattus norvegicus [17], in the assay on Mus musculus [18], in the assay with Mus musculus [19], in the assay with Rattus norvegicus [20], with Mus musculus [21] and in the assay with Mus musculus [23] was Active. Further, in the assay with Rattus norvegicus [9], the result was Active. Also, the Activity in the assay on Mus musculus [12] is over 90%; in the assay on Mus musculus [22], “Dose-dependent effect”. For the same compound, the results for the “fold change (FC)” value (in assay [13]; in the assay on Canis familiaris) were 0.32 and 2.7, respectively. Moreover, the ED50 in the assay on Felis catus was determined as 0.0003 µmol/kg.
For the compound `CCCN1CCC[C@@H]2c3ccc(O)c(O)c3CC[C@@H]21` (relative stereo), the result with Rattus norvegicus [10], with Rattus norvegicus [2], in the assay on Rattus norvegicus [3], in the assay with Rattus norvegicus [5], in the assay with Mus musculus [6] and with Mus musculus [7] was inactive. The outcome in the assay with Mus musculus [8] and in the assay with Rattus norvegicus [9] was inactive. The outcome with Rattus norvegicus [1] and in the assay with Rattus norvegicus [4] was Active.
